Laboratory results published in the EternaBench riboswitch data.

Test system: MS2 coat protein
Assay: apparent Kd, MS2 coat protein; higher = weaker binding; RNA-MaP array; FMN 200 µM where present
In short: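 SNAP-549-labelled MS2 coat protein, doubled from 0.7 or 1.5 nM to 3 µM, was titrated over designs transcribed by stalled E. coli RNA polymerase on Illumina sequencing-chip clusters. Titrations were run without and then with constant ligand in 100 mM Tris-HCl pH 7.5, 80 mM KCl, 4 mM MgCl2, BSA, DTT, yeast tRNA and Tween-20. The apparent Kd is the median of filtered per-cluster fits to green signal normalised to red-channel RNA signal and control-cluster median Fmax.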

[1] = designed as: ON switch for flavin mononucleotide, no ligand
[2] = ligand present: flavin mononucleotide, designed as: ON switch for flavin mononucleotide
[3] = designed as: OFF switch for flavin mononucleotide, no ligand
[4] = ligand present: flavin mononucleotide, designed as: OFF switch for flavin mononucleotide

| Sequence | apparent Kd [1] | apparent Kd [2] | apparent Kd [3] | apparent Kd [4] |
| --- | --- | --- | --- | --- |
| UUAAUAAUACAAGGAUAUCUAUUGUUCUUUCGACAUACAUGAGGAUCACCCAUGUUAAUAUAUAUAGAGAAGGUGUAUUUUCAG | 0.028 µM | 0.0245 µM | – | – |
| UUAAUGUGAGGAUAUCAGGUGUGCUAGAGAACUGGUACAUCUGAGAAGGCACAUGAGGAUCACCCAUGUUCUUC | – | – | 0.0428 µM | 0.197 µM |
| UUAAUUAACAAGAAGGCUUACAUGAGGAUCACCCAUGUUGUACAUGGAUAAAGAGGAUAUUGCUAAUAAUUAUUUAUCUUAAUU | – | – | 0.0615 µM | 0.0373 µM |
| UUAAUUAUACAAGGAUAUCUAUUGUAGUUUCGACUUACAUGAGGAUCACCCAUGUUAAUAUGUUUAGAGAAGGUGUAUUUUCAG | 0.0983 µM | 0.0611 µM | – | – |
| UUACCUUAUGAGAAGGCGGUCAUGAAACAUGAUCGAGGAUAUCAUGUAAACAUGAGGAUCACCCAUGUAUGGGUAUUAUGGUAC | 0.165 µM | 0.0318 µM | – | – |
| UUACGGAUAGAGGAUAUAUUAAGGAAAGUUUCGAUAGAAGGCUAGACAUGAGGAUCACCCAUGUAUAUUGGGAU | – | – | 0.131 µM | 0.151 µM |
| UUACGUCCCGUUUACAUGAGGAUCACCCAUGUCGAAAGAGCGUAGGAUAUGCUACCUAGUUGGUAGCAGAAGGAUGCAACGUCG | 0.0252 µM | 0.0375 µM | – | – |
| UUACUAUCACAGAAGGCUAGAUAGUAUAUAGAUGGAGGAUAUGUGACAUGAGGAUCACCCAUGUUUCACCGACAUGAGGAUCAC | – | – | 0.0174 µM | 0.0416 µM |
| UUACUAUUACAGAAGGUUAAAUAAUAUAUAAAUGAAGGAUAUGUAACAUGAGGAUCACCCAUGUUUCACCCAUAUGAGGAUCAC | – | – | 0.00849 µM | 0.00799 µM |
| UUACUGAUAUAGAAGGGUAUAUGGGAAUUACAUGAGGAUCACCCAUGUUUUAUAGGAUAUGUAUAUAGUAUUUAAUCAAGUUUA | – | – | 0.0346 µM | 0.0271 µM |
| UUAGCAUACCGAGGAUAUUCAUAUAAUAAAUAAACAUGAGGAUCACCCAUGUGGCGAAAGCCUAGGGAGAAGGCGGAAUGCUAU | 0.197 µM | 0.0246 µM | – | – |
| UUAGGUCGAAACAUGAGGAUCACCCAUGUGUUGUAAUUAACAUAGGAUAUGUUUAUACUUUUUGGGCAGAAGGAUGAUAUUGCU | 0.0173 µM | 0.014 µM | – | – |
| UUAGUAUUGCAAGGAUAUGUUUAUGAUAUUUUUCCUCUUACAUGAGGAUCACCCAUGUUUAACUUACAGAAGGUGCUAUGAUUU | – | – | 0.575 µM | 1.03 µM |
| UUAUAACAGUCAGGAUAUGUAACGUACAACGGCGCAGAAGGGACAUGAGGAUCACCCAUGUUAUGGUUCUGGUACUAUGACGUU | – | – | 0.0132 µM | 0.0149 µM |
| UUAUACAUGAGGAUCUCCCAUGACAUGAGGAUCACCCAUGUGCAGGAUAUACGUGUUAUAAUAUAGUAGAAGGGCAGACUAUAU | – | – | 0.0411 µM | 0.0743 µM |
| UUAUAUAGAGUGAGGAUAUGCUGGUCCUUGGAUCAGCAGAAGGCACAUGAGGAUCACCCAUGUAAUAUAAUAUU | – | – | 0.0224 µM | 0.042 µM |
| UUAUAUAUUAGAGGAUAUGUGUUCAUGUUACAUGAGGAUCACCCAUGUUUAUGUUGAUUGAUCUUACAGAAGGCUAUACAAUGA | – | – | 0.0201 µM | 0.0199 µM |
| UUAUGAGAGCAGGAUAUCUUAUAUUUGUAUUAAAGAGAAGGGCUCACAUGAGGAUCACCCAUGUGGUCCUAGAU | – | – | 0.0516 µM | 0.431 µM |
| UUAUGCUUUAAGAAGGUUCAAACUACAUAUUGCGCACAUGAGGAUCACCCAUGUUGGUGAAUAAGAAAGGAUAUUAGACUGUGC | – | – | 0.332 µM | 0.223 µM |
| UUAUGUGUUGUAGGAUAUCAUUAGAUUUGUAAUUUAAUUGUAAUUUAUAUAUGAGAAGGACAUUUACAUGAGGAUCACCCAUGU | – | – | 0.0223 µM | 0.0134 µM |
| UUAUUUAGGUAGGAUAUCGAUAUUAAUUAUUAUCGAGAAGGGUCUACAUGAGGAUCACCCAUGUUAGCAUGUAU | – | – | 0.0281 µM | 0.0299 µM |
| UUAUUUAUACAAGGAUAUCUAUUAUAUUCACAUCCUACAUGAGGAUCACCCAUGUUAUAUAUUUUAGAGAAGGUGUAUUGUCUG | 0.0272 µM | 0.0308 µM | – | – |
| UUAUUUAUGCAAGGAUAUCAAUUAUAUACACGUCCUACAUGAGGAUCACCCAUGUUUAGUUUUUUUGAGAAGGUGCAUUGUCGG | 0.0521 µM | 0.0445 µM | – | – |
| UUAUUUGUACAAGGAUAUCUAUUAUAUUCACGUCCUACAUGAGGAUCACCCAUGUUAUAUAUUUUAGAGAAGGUGUAUUGUCUG | 0.0319 µM | 0.0353 µM | – | – |
| UUCACCUUAUUUUACAUGAGGAUCACCCAUGUUUUUUUUACGUAGGAUAUCGAUGCUUGUUUAUUCGAGAAGGACGAUGUAAGU | 0.0366 µM | 0.0324 µM | – | – |
| UUCAGCUCGUGAGGAUAUACAACACUGCUUCGGCAGUGUAUUAAGAUCACAUGAGGAUCACCCAUGUAGAAGGCACGAGCUGAU | – | – | 0.0148 µM | 0.29 µM |
| UUCAGCUCGUGAGGAUAUACAUGUGCUGGAAACAGCACUAUUAAGAUCACAUGAGGAUCACCCAUGUAGAAGGCACGAGCUGAG | – | – | 0.048 µM | 0.585 µM |

| Sequence | apparent Kd [1] | apparent Kd [2] | apparent Kd [3] | apparent Kd [4] |
| --- | --- | --- | --- | --- |
| UUCAGCUCGUGAGGAUAUACAUGUGCUGGAAACAGCACUAUUAAGUUCACAUGAGGAUCACCCAUGUAGAAGGCACGAGCUGAG | – | – | 0.0149 µM | 0.0193 µM |
| UUCAUGUGAGGAUAUGUGUACUGCUUUCUGUUUAGAUGUACACAGAAGGCACAUGAGGAUCACCCAUGUAGUAC | – | – | 0.0455 µM | 0.0318 µM |
| UUCCUCGUUGUGAGGAUAUCGUCCGUGUUUUGUUACGAGAAGGCACAUGAGGAUCACCCAUGUUACUUGAUGUU | – | – | 0.0187 µM | 0.11 µM |
| UUCGACGUCGUAGGAUAUGUAGGAUAUUCCUACAUGAGGAUCACCCAUGUUGACAUGGAAGAAGGACAGAAGGACGAUGUCCAU | 0.301 µM | 0.0064 µM | – | – |
| UUCGUGCAGCUUUGCUGUACGCGUACAUGAGGAUCACCCAUGUAGGAUAUGGUAGGCAAAGCUUACUAGAAGGAUAUAGUGAUU | – | – | 0.00934 µM | 0.0094 µM |
| UUCGUGCAGCUUUGCUGUACGCGUACAUGAGGAUCACCCAUGUAGGAUAUGGUAGGCAAAGUUUACUAGAAGGAUAUAGUGAUC | – | – | 0.0132 µM | 0.0143 µM |
| UUCUAACGAGGAUAUCGAUGGUGGAACAUGAGGAUCACCCAUGUAUGAGAUAUUGUAGUUCGAGAAGGCGUUCAGU | – | – | 0.0421 µM | 0.0325 µM |
| UUCUGGCUAGGAUAUACAGUGUCCACGAGUUAGUUGCCCUAACAUGAGGAUCACCCAUGUAGAAGGAGCGAGAA | – | – | 0.0482 µM | 0.0837 µM |
| UUCUGUGCCCAAAGUUAAAGCACAUGAGGAUCACCCAUGUGAAAGGAUAUGUGGCGUGUAACGUUAUAGAAGGUUCACAAACAA | – | – | 0.0319 µM | 0.105 µM |
| UUCUUCUGAGGAUAUACAUAGAUUUACAUGAGGAUCACCCAUGUUCCUCUAUGUAUAAAUGUAGAAGGCAGAAGUU | – | – | 0.0169 µM | 0.0912 µM |
| UUCUUUACACGAGGAUAUCAUACAUGAGGAUCACCCAUGUUACUUUGUCUGUUAUUAUGUAUUAUUGAGAAGGCGUUUUUCUUU | – | – | 0.0207 µM | 0.0179 µM |
| UUGAAUUGAAACAUGAGGAUCACCCAUGUGUCAUAAUUGACAUAGGAUAUGUAUAUACUUUUAUAAUAGAAGGAUGACGAUACU | 0.0156 µM | 0.0127 µM | – | – |
| UUGAGGUAGGAGAAGGACAGAGGCGGAAACACAAACAUGAGGAUCACCCAUGUAGGAUAUCCUAACUAACGAGAAUACCUCAAG | – | – | 0.00636 µM | 0.00689 µM |
| UUGAGGUGUCAAGGAUAUGCUACCGUUUCGGUAGCAGAAGGUGAUCACAUGAGGAUCACCCAUGUAUGCAUGCGUGAGCGUGCU | 0.0456 µM | 0.285 µM | – | – |
| UUGCCUCAGAACAUGAGGAUCACCCAUGUGCUGCGGGCAACGUAGGAUAUGAUGGUAUGAUACCAUCAGAAGGAUGAUGGUACC | 0.00596 µM | 0.00533 µM | – | – |
| UUGCCUCAGAACAUGAGGAUCACCCAUGUGCUGCGGGCAACGUAGGAUAUGAUGGUUCGAUACCAUCAGAAGGAUGAUGGUACC | 0.00542 µM | 0.00522 µM | – | – |
| UUGCGCUGUCGAGAGGAUAUGCGGUGUUGGACAUGAGGAUCACCCAUGUUUGCGAUAGCUUUACGGUAGAAGGCUCUUCAGCUGC | 0.0639 µM | 0.0359 µM | – | – |
| UUGCUACAUGAGGAUCACCCAUGUCAGGAUAUAGUGCAUAGCGUGGAAGCUCUGUCGAUUAGAAGGGACUGUCU | – | – | 0.0253 µM | 0.0274 µM |
| UUGGACGCCGUAGGAUAUGUAGGAUAUUCCUACAUGAGGAUCACCCAUGUUGACAUGGAAGAAGGACAGAAGGACGAUGUCCAU | 0.277 µM | 0.00478 µM | – | – |
| UUGGACGUCGUAGGAGAUGUAGGAUAUUCCUACAUGAGGAUCACCCAUGUUGACAUGGAAGAAGGACAGAAGGACGAUGUCCAU | 0.294 µM | 0.00827 µM | – | – |
| UUGGACGUCGUAGGAUAUGUAGGAUAAUCCUACAUGAGGAUCACCCAUGUUGACAUGGAAGAAGGACAGAAGGACGAUGUCCAU | 1.12 µM | 0.0875 µM | – | – |
| UUGGACGUCGUAGGAUAUGUAGGAUAUUCCUACAUGAGGAUCACCCAUGUGGACAUGGAAGAAGGACAGAAGGACGAUGUCCAU | 0.0637 µM | 0.0047 µM | – | – |
| UUGGACGUCGUAGGAUAUGUAGGAUAUUCCUACAUGAGGAUCACCCAUGUUGACAUGGAAGAAGGACAGAAGGACGAUUUCCAU | 0.284 µM | 0.00541 µM | – | – |
| UUGGACGUCGUAGGAUAUGUAGGAUAUUCCUACAUGAGGAUCACCCAUGUUGACAUGGAAGAGGGACAGAAGGACGAUGUCCAU | 0.606 µM | 0.0305 µM | – | – |
| UUGGACGUCGUAGGAUAUGUAGGAUAUUCCUACAUGAGGAUCACCCAUGUUGACAUGGAAGCAGGACAGAAGGACGAUGUCCAU | 0.578 µM | 0.0143 µM | – | – |
| UUGGACGUCGUAGGAUAUGUAGGAUAUUCCUACAUGAGGAUCACCCAUGUUGACAUGGAGGAAGGACAGAAGGACGAUGUCCAU | 0.667 µM | 0.098 µM | – | – |
| UUGGACGUCGUAGGAUAUGUAGGAUAUUCCUACAUGAGGAUCACCCAUGUUGACAUGGUAGAAGGACAGAAGGACGAUGUCCAU | 0.423 µM | 0.0534 µM | – | – |
